Screening results: PubChem BioAssay, several laboratories
An excerpt weighted towards active compounds, which were near 5.2% of everything screened.
NS3 helicase inh = inhibitors of HCV NS3 helicase, primary screen, biochemical, Cy5 molecular beacon fluorescence; NS3 helicase DNA unwinding; inhibition, % at 10.9 µM; AID 1800, 2009; hit rate 0.56% among 290,000;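 active means inhibition above the mean of all tested compounds plus 3 SD, set per campaign, cut at about 35% in these data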
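Control set: DMSO versus 110 µM thioflavine S; Material: NS3 helicase fragment of HCV; Measured by: Cy5 fluorescence at 0 and 60 min, beacon hairpin quenching; Read-out basis: percent inhibition from t60/t0 fluorescence ratio; Times: reaction time 60 min, 25 °C; Repeats: single replicate; Compound dosing: single dose, 10.9 µM nominal final, DMSO 0.8% final.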
ALR inh = inhibitors of human ALR sulfhydryl oxidase, primary screen, biochemical, H2O2 detection, HRP-luminol luminescence, single point; hit rate 3.8% among 290,000; purified ALR, DTT oxidation; FAD-linked sulfhydryl oxidase ALR (Homo sapiens), P55789; inhibition, % (concentration not given with the values);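 active means mean replicate inhibition above about 79%, with every replicate also reaching it, limit read from the data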
Target sequence (P55789 whole entry, looked up): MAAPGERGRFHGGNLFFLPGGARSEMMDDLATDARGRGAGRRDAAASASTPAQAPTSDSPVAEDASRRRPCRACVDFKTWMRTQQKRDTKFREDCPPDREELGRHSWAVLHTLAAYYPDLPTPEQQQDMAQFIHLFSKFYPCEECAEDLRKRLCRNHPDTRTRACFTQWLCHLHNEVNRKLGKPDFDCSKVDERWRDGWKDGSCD
HCV core dimer = inhibitors of HCV core protein dimerization, primary screen, biochemical, TR-FRET, high-throughput; hit rate 0.33% among 300,000; TR-FRET GST/Flag-core106 dimerization, 1536-well; inhibition, % at 5 µM;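 active means inhibition above the mean of all tested compounds plus 3 SD, set per screening campaign, cut at about 45% in these data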
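assay system = GST-tagged and Flag-tagged HCV core protein residues 1-106 | controls = unlabelled core106 and no-GST-core106 wells | incubation = compound-protein-antibody incubation 4 h at 22.5 °C | probe or stimulus = Eu donor and XL665 acceptor anti-tag antibodies | read-out = % inhibition based on acceptor/donor emission ratio | signal = TR-FRET 671 and 617 nm emission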
M18AAP inhibitor = PfM18AAP inhibitors, malaria aminopeptidase, primary screen, biochemical, QFRET, recombinant enzyme; M18 aspartyl aminopeptidase (Plasmodium falciparum 3D7); H-Glu-NHMec fluorogenic cleavage; inhibition, % at 7.35 µM; hit rate 1.2% among 290,000;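 active means inhibition above the campaign mean inhibition over all tested compounds plus 3 SD, cut at about 28% in these data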
EBNA-1 inh = EBNA-1 DNA-binding inhibitors, primary screen, biochemical, fluorescence polarization | inhibition, % at 14.8 µM | hit rate 0.34% among 300,000; in the data active means inhibition above about 28%
ZTA DNA inh = ZTA (EBV) inhibition in EBNA-1 counter-screen. AID 2234. inhibition, % at 11 µM. hit rate 0.15% among 320,000. ZTA-DNA binding, fluorescence polarization; in the data active means inhibition above about 33%
Target sequence (P03206 whole entry, looked up): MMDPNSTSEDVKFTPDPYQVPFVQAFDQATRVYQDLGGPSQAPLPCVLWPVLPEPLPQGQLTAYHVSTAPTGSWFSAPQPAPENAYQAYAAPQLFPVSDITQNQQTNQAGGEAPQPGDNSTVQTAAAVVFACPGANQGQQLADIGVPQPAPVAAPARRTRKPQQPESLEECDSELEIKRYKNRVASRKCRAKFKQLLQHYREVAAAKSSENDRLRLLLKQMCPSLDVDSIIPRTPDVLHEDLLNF
Hits are given with their value; . = inactive; / = no result given.

SMILES	NS3 helicase inh	ALR inh	HCV core dimer	M18AAP inhibitor	EBNA-1 inh	ZTA DNA inh
N#Cc1ccccc1NC(=S)NC(=O)c1cccnc1	.	95	.	.	.	.
CC(C)(C)c1nnc2sc(SCC(=O)N3CCc4ccccc43)nn2c1=O	.	.	.	.	.	.
O=S(=O)(c1ccc(Cl)c(NC(=S)Nc2ccccc2N2CCOCC2)c1)N1CCOCC1	.	98.1	.	.	.	.
COc1ccc(CSc2nc(C)cc(=O)[nH]2)cc1Br	.	98	.	.	.	.
Cn1c(=O)c(C(=O)COC(=O)c2cc(-c3ccco3)nc3ccccc23)c(N)n(CC2CC2)c1=O	.	.	57	.	.	.
N#CC1(NC(=O)COc2cccnc2[N+](=O)[O-])CCCCC1	/	.	/	/	/	.
O=C(COC(=O)COc1ccccc1)Nc1ncc([N+](=O)[O-])s1	/	96	/	/	/	.
CCOCCCN(C(=O)c1snc(C(N)=O)c1N)C(C(=O)NCCC(C)C)c1ccc(Cl)cc1 (stereo not given)	.	.	.	.	.	.
O=C(NC(=S)Nn1cnc2c(cnn2-c2ccccc2)c1=O)c1ccc(Cl)cc1	.	.	.	.	.	.
Cc1cc(=O)[nH]c(SCC(=O)Nc2ccc(C(=O)O)cc2)n1	.	99	.	.	.	.
Cc1cc(C(=O)CSc2nn3c(=O)c(C(C)(C)C)nnc3s2)c(C)n1C	.	92	.	.	.	.
CC(=O)Nc1ccc(SC(C)C(=O)NC(N)=O)cc1 (stereo not given)	.	99	.	.	.	.
COc1ccc(/C=N/NC(=O)c2c([N+](=O)[O-])c(C)nn2C)cc1	.	.	.	.	.	.
COc1ccc(OCC(=O)Nc2ccc(S(=O)(=O)Nc3cc(C)on3)cc2)cc1	/	/	.	/	.	.
O=C(c1ccco1)N1CCN(c2nc(-c3ccc(F)cc3)cs2)CC1	.	.	.	.	.	.
N=C(N)SCc1cn2ccccc2n1	.	98	.	.	.	.
Nc1ccccc1-c1n[nH]c(=S)s1	.	/	/	.	/	/
C[C@@H](NC(=O)c1[nH]cnc1C(=O)Nc1cccc(Cl)c1)c1ccccc1	/	.	/	/	/	.
COc1ccccc1C(=O)Nc1ccc(OCC(=O)N2CC(C)CC(C)C2)cc1 (stereo not given)	/	.	/	/	/	.
Nc1nnnn1/N=C\c1ccc(Cl)c([N+](=O)[O-])c1	.	/	.	.	.	.
O=C(c1cc(Cl)ccc1OCc1ccccc1)N1CCOCC1	.	.	.	.	.	.
COc1ccc(-c2nc(=S)[nH][nH]2)cc1	.	99	.	.	.	.
O=C(CCn1ccc2cc(S(=O)(=O)N3CCCC3)ccc21)NCc1cccc(F)c1	.	.	.	.	.	.
O=C(NNc1nc2cc3c(cc2s1)OCCO3)c1ccc(F)cc1	.	.	.	.	.	.
CCOC(CNc1ncnc2sc(-c3ccccc3)cc12)OCC	.	97	.	.	.	.
SMILES	NS3 helicase inh	ALR inh	HCV core dimer	M18AAP inhibitor	EBNA-1 inh	ZTA DNA inh
NS(=O)(=O)c1ccc(N=Nc2c(-c3ccccc3)[nH]n(-c3nc(-c4ccccc4)cs3)c2=O)cc1	.	.	46	.	.	.
CC1CC(C)CN(C(=O)c2ccc3ncsc3c2)C1 (stereo not given)	/	79	/	/	/	.
O=C(CSc1nc2c(c(=O)n1-c1ccc(Br)cc1)SCC2)Nc1nccs1	.	98.5	.	.	31.7	.
Cc1ccc(C(=O)Nc2ccccc2N2CCCC2)cc1	.	99	.	.	.	.
O=C(CSc1nnc(Cn2cnc3ccccc32)o1)Nc1cccc2ccccc12	.	99	.	.	.	.
CC(=O)N1N=C2/C(=C/c3ccccc3)CCCC2C1c1ccccc1 (stereo not given)	.	.	.	.	.	.
COC(=O)c1sccc1NC(=O)Nc1ccc(F)cc1F	.	.	.	.	.	.
COc1cc(C2C(C#N)=C(N)N(c3ccc(F)cc3)C3=C2S(=O)(=O)CC3)ccc1O (stereo not given)	.	88	.	.	.	.
O=C(CSc1n[nH]c(=O)[nH]c1=O)NCC1CCCCC1	.	.	.	.	.	.
O=[N+]([O-])c1ccccc1S(=O)(=O)Nc1ccn(Cc2c(F)cccc2Cl)n1	.	.	.	.	.	.
Cc1nc2sc3c(c2c(=O)n1N)CCC3	.	.	.	.	.	.
CC[n+]1c(/C=C/Nc2ccccc2)sc2ccccc21	.	.	.	30	.	.
CC(=O)NN1C(=O)/C(=C/c2ccc(C(C)C)cc2)SC1=S	.	98	.	.	.	.
Cc1nc(SCC(=O)N2CCN(c3ccccc3)CC2)n[nH]1	.	99	.	.	.	.
C[N+]1(CCCCSc2ccc(O)cc2)CCCCC1	.	99	.	.	.	.
CC(=O)Nc1ccc(NCN2C(=O)[C@@H]3[C@H]4CC[C@H](C4)[C@@H]3C2=O)cc1	.	94	.	.	.	.
COCCNC(=S)N/N=C/c1ccc(N2CCOCC2)cc1	.	99	.	.	.	.
COc1cccc(/C=C2/C(=O)NN(c3ccc(C)c(C)c3)C2=O)c1	.	99	.	.	.	.
CN1C(=O)C(=C2CCCCCC2)SC1=S	.	.	.	.	.	.
CCN1/C(=C/C=C/c2sc3ccccc3[n+]2CC)Sc2ccccc21	/	100	.	/	.	.
Cc1ccccc1OCC(=O)Nc1ccc2c(c1)C(=O)N(CCC(=O)O)C2=O	.	.	.	.	.	.
O=C(Nc1ccc2c(c1)OCO2)C1CC(=O)N(c2ccc3c(c2)OCCO3)C1 (stereo not given)	.	.	.	.	.	.
Cc1oc(-c2ccc(Cl)cc2)nc1CS(=O)CC(=O)NCCCN(C)C1CCCCC1 (stereo not given)	.	99	.	.	.	.
Cc1[nH]c(=O)[nH]c(=O)c1S(=O)(=O)Nc1cccc(C(F)(F)F)c1	.	.	/	.	/	/
CCc1ccc(CN(C)CC(=O)Nc2sccc2C#N)cc1	.	.	.	.	.	.
CN1c2ccccc2Sc2cc(N)ccc21	.	95.5	.	36.9	.	.
O=C(CSc1nc(O)cc(=O)[nH]1)C1CC1	.	86	.	.	.	.
